Bioassay records: PubChem, Broad Institute
Only some compounds are listed: those with a hit (about 1.4% of all), similar ones and a draw of the others.
ERp5 inh – blocks human ERp5 reductase activity on insulin | ERp5 insulin aggregation, absorbance 650 nm, 90 min | inhibition, % at 9.99 µM | Q15084 | AID 651711 | 350,000 compounds, 0.05% hits;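 active = mean replicate inhibition above about 25%, with every replicate also reaching it, limit read from the data, passing the limit was not always enough; inconclusive = only one of those two criteria met; inactive = neither criterion met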
GSIS activator – primary screen for activators of insulin secretion dependent on glucose, INS-1E cells, GLuc reporter luminescence; INS-1E GLuc reporter insulin secretion, 2-3 h; activation, % at 16.6 µM; 370,000 compounds, 0.61% hits;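 active = lowest replicate activation of at least 40%, so every replicate reaches that level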;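 also: 0% = median of neutral control wells and 100% = median of IBMX positive control wells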
PDI inh – inhibitors of human protein disulfide isomerase; P07237; PDI insulin aggregation turbidity, A650, 90 min; inhibition, % at 10 µM; 350,000 compounds, 0.052% hits; AID 588391;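 active = mean inhibition across replicates of 30% or more, whatever share of single replicates reach that level; inconclusive = mean inhibition below 30% while every single replicate reaches 30%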
Target sequence (P07237 whole entry, looked up): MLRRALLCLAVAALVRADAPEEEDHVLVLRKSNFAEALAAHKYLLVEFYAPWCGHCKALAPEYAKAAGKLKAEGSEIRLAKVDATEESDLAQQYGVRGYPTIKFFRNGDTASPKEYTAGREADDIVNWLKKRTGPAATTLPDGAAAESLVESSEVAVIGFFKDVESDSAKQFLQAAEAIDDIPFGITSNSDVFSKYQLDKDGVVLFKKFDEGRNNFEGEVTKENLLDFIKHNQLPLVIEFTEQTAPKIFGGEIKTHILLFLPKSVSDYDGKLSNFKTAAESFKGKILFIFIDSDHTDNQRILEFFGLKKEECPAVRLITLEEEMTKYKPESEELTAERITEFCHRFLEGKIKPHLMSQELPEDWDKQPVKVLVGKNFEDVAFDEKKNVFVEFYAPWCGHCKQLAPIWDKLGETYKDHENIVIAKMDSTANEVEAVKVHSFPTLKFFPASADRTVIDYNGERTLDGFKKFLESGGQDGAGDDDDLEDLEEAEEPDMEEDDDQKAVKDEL
FN deposit inh – fibronectin deposition inhibition; AH1F fibroblasts, Alexa488-fibronectin deposition fluorescence, overnight; inhibition, % at 12.6 µM; 350,000 compounds, 0.086% hits; AID 743247;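 active = mean inhibition across replicates of 30% or more, regardless of how many single replicates reach that level; inconclusive = mean under 30% yet at least half of replicates reach 30%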;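 also: positive control wells lacked labelled fibronectin entirely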
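material = AH1F fibroblast monolayer depositing Alexa488-labelled fibronectin into matrix | amount = 10000 AH1F cells/well | buffer or medium = DMEM plus 2% serum, read in PBS | incubation = 1 h cell adhesion before compound, then overnight fibronectin incubation | detection = fluorescence at 485 nm excitation, 525 nm emission | evaluation = percent inhibition as loss of matrix-bound fibronectin fluorescence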
HIV Env fusion – HIV envelope-mediated fusion inhibition | HeLa-JRFL Env/CEM21 cell fusion, luciferase | inhibition, % at 12.3 µM | 360,000 compounds, 1.1% hits;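 active = mean replicate inhibition score of at least 50 and every replicate individually at or above 50; inconclusive = only one of the two criteria met; inactive = mean below 50 and not all replicates reaching 50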;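 also: 0% = plate neutral controls and 100% = maraviroc near 300 nM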
An asterisk follows results filed as active; ? = inconclusive; / = no result given; + = active, no number; [ ] = dose if it differs, or a comment.

SMILES	ERp5 inh	GSIS activator	PDI inh	FN deposit inh	HIV Env fusion
Cc1ccc(NC(=O)c2c(C(F)(F)F)nn(C)c2SCc2ccc(Cl)cc2)cc1C	/	/	-5	-11	54
COc1cc(CN2CCC(n3nccc3NC(=O)C3CCOC3)CC2)ccc1F (stereo not given)	1	45*	-6	0	0
C[C@H](CO)N1C[C@H](C)[C@H](CN(C)C(=O)N[C@H](C)c2ccccc2)OCc2ccccc2-c2c(n(C)c3ccccc23)C1=O	-2	-6	19	-2	75*
COc1cccc(CNC(=O)[C@@H]2[C@@H](CO)[C@@H]3Cn4c(cccc4=O)[C@H]2N3C(=O)C2CC2)c1	-2	7	/	/	/
COc1ccccc1S(=O)(=O)N1C[C@@H](O)COC[C@@H]2O[C@@H](CC(=O)O)CC[C@H]21	1	1	/	2	/
CC(C)C#Cc1ccc2c(c1)O[C@@H](CN(C)C(=O)C1CCCCC1)[C@H](C)CN([C@@H](C)CO)S2(=O)=O	/	-6	/	/	36[16.7 µM]
CCCCCCCCOC(=O)c1c(CSC(=N)N)n(C)c2cc(Br)c(OC(C)=O)cc12	1	269*	-10	14	?
CCOc1ccc(NC(=O)c2ccc(F)c(S(=O)(=O)N3CCN(c4ccccn4)CC3)c2)cc1	/	-38	2	4	57*
COc1ccc(CCNC(=O)C(C)Sc2ccc(C)cc2)cc1OC (stereo not given)	/	53*	-3	-4	-40
C[C@H]1CNC(=O)c2c(C(=O)N3CCN(C(=O)OC(C)(C)C)CC3)ncn21	-3	-57	/	5	72*
O=C(Cc1c(Cl)cccc1Cl)Nc1ccncc1Cl	-7	-3	8	/	61*
COc1ccccc1-c1ccc(C2[C@@H]3CN(Cc4cccc(F)c4)C[C@H]2N3)cc1 (stereo not given in full)	/	-11	/	-9	/
C=CCn1c(COc2cccc(C)c2C)nnc1SCC(=O)N1CCN(c2ccccc2)CC1	5	-46	6	0	64*
O=C(Nc1ccc(F)c(Cl)c1)C1CCCN(C2=NS(=O)(=O)c3ccccc32)C1 (stereo not given)	1	-25	8	-2	/
CO[C@@H]1CN(C)C(=O)c2cc(NS(=O)(=O)c3ccc(Cl)cc3)ccc2OC[C@H](C)N(C(=O)NC(C)C)C[C@H]1C	/	-10	/	-2	/
COc1ccc(-c2ccc3c(N)c(C(=O)c4ccc(OC)c(OC)c4)sc3n2)cc1	/	172*	0	-2	-192
CN(C)C(=O)CSc1nnc(Cc2ccccc2)n1Cc1ccco1	/	/	7	7	-2
COc1cc(/C=C/C(=O)OCC(=O)NC(=O)NC(C)C)ccc1O	-2	17	5	-8	57*
C[C@@H]1CCCCO[C@@H](CN(C)Cc2ccc(C(F)(F)F)cc2)[C@H](C)CN([C@H](C)CO)C(=O)c2cc(NC(=O)Nc3ccc(C(F)(F)F)cc3)ccc2O1	/	4	/	-5	70*[16.7 µM]
CN(CC(=O)Nc1cccc2ccccc12)C(=O)c1ccc(NC(=O)CC#N)cc1	7	19	-1	8	16
COc1ccc(CCNC(=O)CNC(=O)c2ccc3c(c2)OCO3)cc1OC	7	36	3	4	-16
CCc1ccc(C2CC3C(CN2S(=O)(=O)c2ccc(C)cc2)[C@@H](O)C[C@@H](c2ccc(CC)cc2)N3S(=O)(=O)c2ccc(C)cc2)cc1 (stereo not given in full)	-1	27	/	17	61*
COC(=O)c1sc(NC(=O)COc2cccnc2[N+](=O)[O-])c(C(=O)OC)c1C	-7	40*	2	0	/
COc1ccc(-c2ccc(C)cc2)cc1[C@H]1[C@H]2C=CC[C@@H](C)[C@@H]2C(=O)N1Cc1ccccc1	-1	-5	3	-7	56*
CCn1cc(C(=O)O)c(=O)c2cc(F)c(N3CCN(C(=S)NC(=O)c4cccc(C)c4)CC3)cc21	3	44*	3	13	-19
SMILES	ERp5 inh	GSIS activator	PDI inh	FN deposit inh	HIV Env fusion
O=C(NCc1ccc(F)cc1)c1noc2c1CCCC2	2	/	0	/	/
COCCN(C(=O)CCC(=O)Nc1cc(C)on1)C(C(=O)NC1CCCC1)c1ccccc1C (stereo not given)	7	14	1	-13	-20
Cc1cc(C)cc(Cn2c3ccc(NC(=S)NCc4ccccc4F)cc3c(=O)n2C)c1	-1	56*	6	-15	16
CCOC(=O)COc1nc2ccc(Br)cc2c(-c2ccccc2)c1C(C)=O	1	8	-3	4	12
O=C(COc1ccccc1)N(Cc1cccc(F)c1)C1CCS(=O)(=O)C1 (stereo not given)	-8	51*	-2	0	1
COc1ccc2c3c([nH]c2c1)[C@@H](CO)N(Cc1nccs1)CC31CN(C(=O)C2CCCC2)C1	80*	-7	/	/	/
COc1cccc(NC(=O)Cc2ccccc2)c1	-6	-27	-2	1	-77
CNC[C@@H]1Oc2ccc(NC(=O)NC(C)C)cc2C(=O)N(C)C[C@@H]1C	/	2	/	-4	/
CON(C)c1nc(OCCNC(=O)COc2ccc(Cl)cc2C)nc(N(C)C)n1	/	/	1	0	163*
COC(=O)C[C@@H]1C[C@H]2c3cc(NC(=O)Cc4ccncc4)ccc3O[C@H]2[C@H](CO)O1	-6	0	/	-12	16[16.7 µM]
FC(F)(F)c1nc(-c2cccs2)ncc1-c1nnnn1-c1ccc(Cl)cc1	/	/	1	/	70*
COC(=O)[C@@]1(Cc2ccccc2)[C@H]2C(=O)N(Cc3ccccc3)C(=O)[C@H]2[C@H]2CN=C(SCc3ccccc3)N21	0	-25	-4	-3	76*
COc1ccc(C(=O)NNC(=O)c2ccccn2)cc1	-5	13	5	15	62*
COc1cc(F)ccc1CN1CCC(n2nccc2NC(=O)C2CCOC2)CC1 (stereo not given)	3	6	-1	3	5
O=C(Nc1ccc(C(F)(F)F)cc1)N1C[C@@H]2N[C@H](C1)C2c1ccc(/C=C/c2ccccc2)cc1 (stereo not given in full)	-3	+	/	4	/
N#Cc1ccc(NC(=O)Nc2cccc(C#N)c2)cc1	1	-56	7	-1	46
O=c1cc(-c2cccc(Br)c2)nc(-c2ccccc2F)o1	/	46*	-2	5	7
Cc1ccc2nc(NC(=O)CSCC(=O)OCC(=O)c3ccc(Br)cc3)sc2c1	/	20	2	-6	73*
COc1ccc(NC(=O)N2C[C@@H](O)COC[C@H]3O[C@H](CC(=O)NC4Cc5ccccc5C4)CC[C@@H]32)cc1	-3	-2	/	5	/
COc1nc(Nc2nc3ccccc3c(=O)[nH]2)nc2ccc(C)cc12	21	-4	1	6	103*
COc1ccc(CCN(C)C(=O)Cc2ccc(-c3ccccc3)cc2)cc1OC	-5	-22	3	2	11
N#C[C@H]1[C@@H](c2ccccc2C2=CCCCC2)[C@H](CO)N1S(=O)(=O)c1ccccc1	0	-13	/	-4	/
CCOc1ncccc1C(=O)Nc1cccc(S(=O)(=O)NC2=NCCC2)c1	14	55*	-5	8	/
COC(=O)C12OCC34C(CC5C(C)=C(O)C(=O)CC5(C)C3C(O)C1O)OC(=O)C(OC(=O)C=C(C)C)C24 (stereo not given)	-2	-33	-2	10	64*
CC(=O)N1CCN(c2nc(-c3cccs3)nc3ccccc23)CC1	-3	41*	-5	-1	8
Cc1ccc(S(=O)(=O)N2C[C@@H](O)COC[C@H]3O[C@@H](CC(=O)N[C@@H]4CCN(Cc5ccccc5)C4)CC[C@@H]32)cc1	4	-5	/	-6	/
